Data from ChEMBL document CHEMBL4334504 (J Med Chem, 2019).
≈ marks a conversion by molar mass, not a printed value. Calls of active or inactive are those of the source. The rule behind the calls is not given here.

Legend:
[1] = Aqueous solubility of compound in PBS buffer at 1 to 100 ug/ml at pH 7.3 to 7.5 measured after 24 hrs by HPLC analysis; assay type: physicochemical
Summary of the method: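 3 mg compound in 3 mL PBS (pH 7.3-7.5) shaken 24 h at 25 °C, then centrifuged. Supernatant mixed 1:1 with acetonitrile and analysed by HPLC (C18, 1 mL/min). Solubility calculated from a standard curve (1 mg/mL methanol stock) and the dilution factor.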

Escherichia coli = assay: Effect on growth of Escherichia coli ATCC 25922 assessed as bacterial growth inhibition measured after 16 to 18 hrs by CLSI method; assay type: organism-based; settings: in vivo
Summary of the method: (§1)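 CLSI microdilution. Colonies from TSA (16-20 h, 37 °C) suspended in PBS to 0.5 McFarland, then diluted in TSB to ~10^5 CFU/mL. Incubated with serial compound dilutions for 16-20 h at 37 °C. MIC is the lowest concentration inhibiting growth.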

Clostridioides difficile [2] = assay: Antibacterial activity against Clostridium difficile 4118 ATCC BAA 1870 assessed as bacterial growth inhibition incubated for 48 hrs under anaerobic condition by CLSI protocol-based assay; assay type: functional; settings: 4118 ATCC BAA 1870, 48 h
Summary of the method: (§2)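 Broth microdilution following CLSI guidance. Strains pre-grown anaerobically on BHIS agar (BHI plus yeast extract, vitamin K1, hemin) at 37 °C for 48 h. ~10^5 CFU/mL in BHIS broth added to serial compound dilutions. Incubated anaerobically at 37 °C for 48 h. MIC is the lowest concentration showing visible growth inhibition.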

[3] = Stability of compound in simulated intestinal fluid assessed as parent compound remaining at pH 6 measured after 8 hrs by HPLC analysis; assay type: ADME; settings: read-out: Stability
Summary of the method: (§3)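 200 µL of a 50 µg/mL methanol stock mixed with 800 µL SGF (pH 1.6) or SIF (pH 6.0), stirred at 37 °C. Sampled at 4 and 8 h for isocratic HPLC (acetonitrile/water 50:50, 1.0 mL/min, 254 nm). Percent remaining calculated as AUC after incubation / AUC before incubation.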

[4] = Stability of compound in simulated gastric fluid assessed as parent compound remaining at pH 1.6 measured after 8 hrs by HPLC analysis; assay type: ADME; settings: read-out: Stability; summary of the method: as §3
HRT-18 cell line = assay: Cytotoxicity against human HRT18 cells at > 256 uM measured after 2 hrs by MTS assay; assay type: cell-based; settings: hrt-18, 2 h
Bifidobacterium bifidum = assay: Effect on growth of Bifidobacterium bifidum 212A ATCC 11863 measured after 48 hrs in anerobic conditions by CLSI method; assay type: organism-based; settings: in vivo
[5] = Stability of compound in simulated intestinal fluid assessed as parent compound remaining at pH 6 measured after 4 hrs by HPLC analysis; assay type: ADME; settings: read-out: Stability; summary of the method: as §3
Vero = assay: Cytotoxicity against African green monkey Vero cells at > 256 uM measured after 2 hrs by MTS assay; assay type: cell-based; settings: chlorocebus sabaeus
[6] = test system: Lacticaseibacillus paracasei; assay: Effect on growth of Lactobacillus casei ATCC 334 measured after 48 hrs in 5% CO2 by CLSI method
Caco-2 = assay: Cytotoxicity against human Caco2 cells at > 256 uM measured after 2 hrs by MTS assay; assay type: cell-based; settings: caco-2, 2 h
Enterobacter cloacae = assay: Effect on growth of Enterobacter cloacae ATCC BAA 1143 assessed as bacterial growth inhibition measured after 16 to 18 hrs grown in tryptic soy medium by CLSI method; assay type: organism-based; settings: in vivo; summary of the method: as §1
[7] = Effect on growth of Lactobacillus gasseri EX336960VC03 HM 400 measured after 48 hrs in 5% CO2 by CLSI method; settings: lactobacillus gasseri ex336960vc03, 48 h
[8] = Stability of compound in simulated gastric fluid assessed as parent compound remaining at pH 1.6 measured after 4 hrs by HPLC analysis; assay type: ADME; settings: read-out: Stability; summary of the method: as §3
Clostridioides difficile [9] = assay: Antibacterial activity against Clostridium difficile VPI 10463 ATCC 43255 assessed as bacterial growth inhibition incubated for 48 hrs under anaerobic condition by CLSI protocol based assay; assay type: functional; settings: ATCC 43255 VPI 10463, 48 h; summary of the method: as §2
[10] = Effect on growth of Lactobacillus crispatus JV-V01 HM 103 measured after 48 hrs in 5% CO2 by CLSI method; settings: lactobacillus crispatus jv-v01, 48 h
[11] = Cytotoxicity against human Caco2 cells measured after 2 hrs by MTS assay; assay type: cell-based; settings: Caco-2 cells
[12] = Cytotoxicity against human HRT18 cells measured after 2 hrs by MTS assay; assay type: cell-based; settings: HRT-18 cells
[13] = Cytotoxicity against African green monkey Vero cells measured after 2 hrs by MTS assay; assay type: cell-based; settings: chlorocebus sabaeus
Clostridioides difficile [14] = assay: Bactericidal activity against Clostridium difficile 4118 ATCC BAA 1870 incubated for 48 hrs followed by re-plating on BHIS agar plates and measured after 24 hrs; assay type: functional; settings: read-out: MBC99.9
Clostridioides difficile [15] = assay: Bactericidal activity against Clostridium difficile 4118 ATCC BAA 1870 assessed as reduction in bacterial colony forming units at 8 fold MIC preincubated followed by re-plating on BHIS agar plate and measured after 6 hrs under anaerobic condition by time-kill assay relative to control; assay type: functional; design: scale not given: the % may be the effect or the level left
Clostridioides difficile [16] = assay: Ratio of MBC99.9 to MIC for Clostridium difficile 4118 ATCC BAA 1870; assay type: functional
Clostridioides difficile [17] = assay: Bactericidal activity against Clostridium difficile 4118 ATCC BAA 1870 assessed as reduction in bacterial colony forming units at 8 fold MIC preincubated followed by re-plating on BHIS agar plate and measured after 24 hrs under anaerobic condition by time-kill assay; assay type: functional, organism-based
[18] = Drug level in CDI patient plasma at 200 mg, po administered every 12 hrs for 10 days and measured 3 to 5 hrs post last dose by LC-MS/MS analysis; assay type: ADME, organism-based; settings: human, in vivo

SMILES	solubility at 24 h [1]	MIC (Escherichia coli)	MIC (Clostridioides difficile [2])	remaining at 8 h [3]	remaining at 8 h [4]	Activity (HRT-18 cell line)	MIC (Bifidobacterium bifidum)	remaining at 4 h [5]	Activity (Vero)	MIC [6]	Activity (Caco-2)	MIC (Enterobacter cloacae)	MIC [7]	remaining at 4 h [8]	MIC (Clostridioides difficile [9])	MIC [10]	further results
Cc1nc(N2CCOCC2)c2scc([N+](=O)[O-])c2n1	18.7 µg/mL (≈ 66.7 µM)	> 913 µM	14 µM (≈ 3.92 µg/mL)	80%	< 10%	Non-Toxic	> 913 µM	79%	Non-Toxic	> 913 µM	Non-Toxic	> 913 µM	> 913 µM	< 10%	14 µM (≈ 3.92 µg/mL)	> 913 µM	
Cc1nc2c([N+](=O)[O-])csc2c(=O)[nH]1	> 500 µg/mL	> 1212 µM	19 µM (≈ 4.01 µg/mL)	76%	90%	Non-Toxic	> 1212 µM	91%	Non-Toxic	> 1212 µM	Non-Toxic	> 1212 µM	> 1212 µM	90%	38 µM (≈ 8.03 µg/mL)	> 1212 µM	CC50 at 2 h [11]: > 606 µM; CC50 at 2 h [12]: > 606 µM; CC50 at 2 h [13]: > 606 µM
O=c1[nH]c(/C=C/c2ccc(F)cc2)nc2c([N+](=O)[O-])csc12	14.8 µg/mL (≈ 46.6 µM)	> 807 µM	3 µM (≈ 0.952 µg/mL)	51%	48%	Non-Toxic	> 807 µM	60%	Non-Toxic	> 807 µM	Non-Toxic	> 807 µM	> 807 µM	50%	6 µM (≈ 1.9 µg/mL)	> 807 µM	MBC (Clostridioides difficile [14]): 6 µM (≈ 1.9 µg/mL); Activity (Clostridioides difficile [15]): 100%; Ratio (Clostridioides difficile [16]): 2
CCc1c(Cl)c(O)c(Cl)c(O)c1C(=O)O[C@H]1[C@H](O)[C@H](OC)[C@H](OC/C2=C\C=C\C[C@H](O)/C(C)=C/[C@H](CC)[C@@H](O[C@@H]3OC(C)(C)[C@@H](OC(=O)C(C)C)[C@H](O)[C@@H]3O)/C(C)=C/C(C)=C/C[C@@H]([C@@H](C)O)OC2=O)O[C@@H]1C [FIDAXOMICIN]			0.1 µM (≈ 0.106 µg/mL)				> 242 µM			> 242 µM			<= 2 uM		0.1 µM (≈ 0.106 µg/mL)	30 µM (≈ 31.7 µg/mL)	Activity (Clostridioides difficile [17]): Active; Cp [18]: 25 to 50 ng/mL
Cc1nc2c([N+](=O)[O-])csc2c(=O)n1CCCc1ccccc1	10.8 µg/mL (≈ 32.7 µM)	> 777 µM	12 µM (≈ 3.95 µg/mL)	< 10%	< 10%	Non-Toxic	> 777 µM	< 10%	Non-Toxic	> 777 µM	Non-Toxic	> 777 µM	> 777 µM	45%	12 µM (≈ 3.95 µg/mL)	> 777 µM	
Cc1nc2c([N+](=O)[O-])csc2c(=O)n1Cc1ccc([N+](=O)[O-])cc1	12.7 µg/mL (≈ 36.8 µM)	> 739 µM	6 µM (≈ 2.08 µg/mL)	90%	> 95%	Non-Toxic	> 739 µM	> 95%	Non-Toxic	> 739 µM	Non-Toxic	> 739 µM	> 739 µM	> 95%	12 µM (≈ 4.16 µg/mL)	> 739 µM	
